Screening results: PubChem, several laboratories
Arrestin-AP2 inh: inhibitors of human beta-arrestin and AP2 interaction | inhibition, % at 10 µM | AID 504490 | FITC-arrestin peptide / GST-AP2 beads, flow cytometry; AP2 beta2 appendage carries R879A mutation | actives 0.31% (n = 340,000);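 active = inhibition above a set limit, near 3 SD of compounds lacking own fluorescence, cut at about 54% in these data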;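 also: plate controls were DMSO wells for no effect and 5 µM unlabelled arrestin peptide for full effect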
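System: GST-AP2 R879A glutathione beads | Also added: FITC-arrestin peptide, 50 nM | Times: 12 min plus 1 h, RT | Signal: Bead flow cytometry, FITC channel | Buffer or medium: PBS with 0.05% Tween 20 and 0.1% BSA | Read-out basis: Percent drop in bead-associated FITC signal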
H9c2 TAG inh: triacylglycerol accumulation inhibition; H9c2 cells, Nile Red lipid (TAG) fluorescence; cells loaded with 200 µM oleic acid; inhibition, % at 12.5 µM; actives 0.66% (n = 230,000); AID 651582;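 active = pattern-corrected inhibition of lipid staining of at least 50% with the nuclear-stain viability signal not falling by more than 50%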;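 also: 0% = DMSO wells and 100% = triacsin C control wells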
Lipid droplet: hepatic lipid droplet formation modulation. AML12 mouse hepatocytes, oleate lipid droplets, BODIPY imaging. inhibition, % at 6.5 µM. actives 0.4% (n = 240,000);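 active = lipid droplet intensity inhibited by at least 50%, with more than 500 cells counted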
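Material: mouse AML12 hepatocyte cell line, fixed after treatment; Timing: compound with oleate, overnight; Technique: high-content imaging of BODIPY-stained droplets and DAPI nuclei; Probe or stimulus: oleate, 100 µM final; Dosing: compound at 6.5 µM only.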
GRK2 inh: blocks RNA aptamer binding to human GRK2. bead flow cytometry, FAM-aptamer displacement from GRK2. inhibition of aptamer binding, % at 10 µM. AID 488847. actives 0.59% (n = 330,000);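 active = inhibition of aptamer binding above 40%, roughly 3 SD of noise, on plates passing a quality check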;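 also: median bead fluorescence of bound FAM aptamer so fluorescent compounds give negative values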
B2AR ag: agonists of human beta-2 adrenergic receptor inducing internalization; response, % (test concentration not listed); actives 0.43% (n = 340,000); P07550; Am2.2-beta2AR cells, FAP receptor internalization, flow cytometry;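 active = response above a set limit, near 3 SD of response in nonfluorescent compounds, cut at about 42% in these data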
NTR1 ag: agonists of human neurotensin receptor NTR1. activation, % at 20 µM. NTR1-U2OS beta-arrestin-GFP spot imaging, agonist mode. AID 493036. actives 0.17% (n = 330,000);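 active = activation at or above 40% of the spot to cytoplasm intensity ratio, with at least 20 cells analyzed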;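 also: 0% = DMSO without peptide and 100% = 100 nM NTR1 peptide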
Target sequence (P30989 whole entry, looked up): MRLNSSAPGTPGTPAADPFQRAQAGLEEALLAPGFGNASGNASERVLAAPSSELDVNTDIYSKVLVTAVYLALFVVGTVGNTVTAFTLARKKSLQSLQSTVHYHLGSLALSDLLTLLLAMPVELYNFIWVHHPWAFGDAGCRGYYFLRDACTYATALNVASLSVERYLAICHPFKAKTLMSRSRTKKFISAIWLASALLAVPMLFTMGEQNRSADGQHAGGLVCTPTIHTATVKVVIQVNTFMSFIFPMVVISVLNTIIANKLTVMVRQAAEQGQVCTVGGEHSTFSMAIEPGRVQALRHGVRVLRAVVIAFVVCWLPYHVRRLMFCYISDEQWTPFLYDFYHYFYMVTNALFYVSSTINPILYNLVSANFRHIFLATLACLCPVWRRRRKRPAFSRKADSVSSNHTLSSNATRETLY
Hep lipid conf: confirmation of inhibitors of hepatic lipid droplet formation | shares compounds with Lipid droplet | AML12 mouse hepatocytes, BODIPY lipid droplet imaging; droplets induced with 100 µM oleic acid | inhibition, % at 5.2 µM | actives 65% (n = 870);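 active = inhibition of lipid droplet metric at least 50%, with more than 300 cells in each of four replicates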;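 also: plate controls were DMSO with oleic acid for no effect and 5 µM Triacsin-C for full effect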
AML12 tox img: counter-screen for cytotoxicity in AML12 mouse hepatocytes; shares compounds with Lipid droplet; DAPI nuclear morphology cytotoxicity imaging; hits give high values; cells fed 100 µM oleate overnight; z-score at 5 µM; actives 3% (n = 870); AID 463200; in the data active = z-score above about 6.3;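 also: compound exposure lasted overnight at 37 °C before fixation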
AML12 tox ATP: confirmation of cytotoxicity in AML12 mouse hepatocytes | shares compounds with Lipid droplet | AML12 mouse hepatocyte viability, ATP luminescence; cells loaded with 100 µM oleic acid | cytotoxicity, % at 50 µM | 530 tested, under 10 active | AID 463219;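 active = cytotoxicity above 50% in each of four replicates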;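 also: compound exposure lasted overnight at 37 °C before the ATP read; 0% = DMSO-treated cells and 100% = wells with no cells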
Numbers without * were called inactive; x = not tested or not shown. A selection: hits, their analogues and other compounds. The true share with any hit is near 2%.

SMILES	Arrestin-AP2 inh	H9c2 TAG inh	Lipid droplet	GRK2 inh	B2AR ag	NTR1 ag	Hep lipid conf	AML12 tox img	AML12 tox ATP
COc1ccc(-c2csc(NNC3=NCCCCC3)n2)cc1	x	x	114.9*	0.0	x	1.0	112.2*	-0.254	32.4
Cc1ccccc1Nc1nc(N)nc(COC(=O)CCNS(=O)(=O)c2ccccc2)n1	9.4	15.2	x	2.0	7.4	0.9	x	x	x
COc1ccc2[nH]c3c(c2c1)CCN1C(=O)C(CC(=O)NCCCN(C)C)C[C@H](C(=O)N2CCCCC2)[C@@]31C (some centres not stated)	-1.2	3.8	x	1.0	-5.3	-0.5	x	x	x
CC1CCCCN1S(=O)(=O)c1ccc2[nH]c(=O)cc(C(=O)NCCCN3CCCCCC3)c2c1 (configuration not stated)	19.2	x	15.8	0.0	4.9	0.3	x	x	x
Cc1ccc(NC(=O)COC(=O)C2COc3ccccc3O2)cc1 (configuration not stated)	-2.7	2.2	x	0.0	-1.6	-1.7	x	x	x
COc1ccc(CCN2CC(C(=O)NCc3ccon3)CCC2=O)cc1 (configuration not stated)	x	-11.9	x	x	x	x	x	x	x
CN1C(=O)C(O)(C2CCCCCC2=O)c2ccccc21 (configuration not stated)	-6.3	x	-0.6	0.0	3.4	0.4	x	x	x
C#CCOCCOCCOCCNc1nc(N2CCN(C(=O)[C@H](CO)n3cc([C@@H](N)C(C)C)nn3)CC2)nc(N2CCN(C(=O)[C@H](CCCCN)n3cc([C@@H](N)[C@H](C)CC)nn3)CC2)n1	-2.0	-15.5	x	0.0	-3.4	-3.5	x	x	x
CCCC(=O)Nc1nnc(SCC(=O)N2CCCCC2)s1	-5.8	x	1.2	0.0	6.4	-0.5	x	x	x
COc1ccc(C=CC(=O)c2ccc(OC)c(OC)c2)cc1O	x	-0.1	x	x	x	x	x	x	x
O=C(CCC(=O)c1ccc(F)cc1)Nc1cccc(S(=O)(=O)Nc2cccc(Cl)c2)c1	3.2	x	50.7*	0.0	-0.7	0.8	-38.6	0.0233	x
COc1ccccc1-n1cc([C@@H]2C[C@H]3CN(c4ccccc4)C(=O)[C@]34CCCN24)cn1	-4.3	x	40.4	0.0	-22.1	0.0	x	x	x
CC(OC(=O)Cn1cc(C(F)(F)F)ccc1=O)C(=O)N(C)c1ccccc1 (configuration not stated)	-1.8	-1.8	x	1.0	-5.7	-0.7	x	x	x
CCOC(=O)C1CCN(C(=O)C2(NC(=O)Nc3ccc(F)cc3F)CCCCC2)CC1	-15.0	x	69.4*	4.0	3.4	2.6	96.8*	-0.00107	12.3
CN(C(=O)C1CCC(=O)N(Cc2cccc(F)c2)C1)C1CCCCC1 (configuration not stated)	-8.2	-5.7	-7.2	4.0	-3.6	0.6	x	x	x
CCOC(=O)C1CCC(CN(Cc2ccccc2)S(=O)(=O)c2ccc([N+](=O)[O-])cc2)CC1 (configuration not stated)	6.8	x	59.4*	4.0	-2.7	1.9	81.5*	-0.462	6.5
CCOc1ccc(CCNC(=O)CCOc2cc(C)ccc2C)cc1OCC	13.4	x	97.5*	0.0	-2.0	-0.3	111.2*	-0.471	14.9
CCOc1ccc(CCNC(=O)CN2C(=O)c3cccnc3Oc3ccc(C)cc32)cc1OCC	16.0	45.6	91.6*	0.0	0.3	0.6	110.0*	-0.37	10.0
CCOc1ccc(-c2csc(NNC3=NCCCCC3)n2)cc1	4.2	x	83.8*	0.0	-5.9	3.0	111.2*	-0.649	14.9
Cc1cc(NC(=O)c2cc3ccccc3o2)cc(C)c1OCC(=O)N1CCOCC1	5.9	x	91.0*	0.0	-2.1	-0.5	106.7*	-0.819	33.8
O=C(Nc1ccc(Cl)cn1)c1ccc2[nH]c(=O)c(=O)[nH]c2c1	7.3	x	-9.9	11.0	-9.1	-0.6	x	x	x
Cc1cccc(NC(=O)CSc2nc3ccccc3nc2N2CCCC2)c1	16.4	38.4	62.8*	1.0	-2.8	0.6	102.2*	0.575	8.9
CCOc1ccc(CCNC(=O)CSCc2ccc(C)cc2)cc1OCC	-4.0	34.7	88.4*	0.0	-7.1	-1.0	109.1*	-0.82	x
CCCn1nc2cc(C(=O)NCc3ccc(OC(F)(F)F)cc3)ccc2c1OCC	-4.5	16.1	66.7*	x	-6.1	2.2	98.3*	-0.658	6.2
COc1cc(NC(=O)c2ccco2)c(OC)cc1NC(=O)Nc1ccccc1Cl	-5.4	x	81.5*	1.0	-6.9	1.7	114.2*	0.931	10.1
SMILES	Arrestin-AP2 inh	H9c2 TAG inh	Lipid droplet	GRK2 inh	B2AR ag	NTR1 ag	Hep lipid conf	AML12 tox img	AML12 tox ATP
COc1ccc2nc(N=Nc3c(O)ccc4ccccc34)sc2c1	x	x	50.4*	x	x	x	5.7	-0.123	x
COc1cc2c(cc1OC)CN(CC(=O)Nc1ccc(C)c(C)c1)CC2	-6.8	x	55.8*	0.0	-2.8	0.8	-7.9	-0.199	x
CCOc1ccccc1Nc1nnc(SCC(=O)Nc2nc(-c3ccc(OC)cc3)cs2)s1	28.0	35.5	91.1*	0.0	-2.0	0.6	104.0*	0.275	6.0
Oc1ccc2ccccc2c1N=Nc1ccccc1F	28.3	35.7	93.4*	4.0	4.2	0.6	95.2*	0.839	x
CCN(Cc1ccccc1)C(=O)COC(=O)c1cnc(C)cn1	3.6	-5.7	15.1	1.0	8.4	-0.3	x	x	x
CC1(C)OC(c2ccccc2)=C/C(=C/C=C2C(=O)c3ccccc3C2=O)O1	-1.2	11.8	72.8*	4.0	-19.7	-1.5	27.0	0.245	x
O=C(NCCN1CCOCC1)c1ccc(Cl)c(Cl)c1	-14.1	-6.0	-1.8	0.0	-7.3	0.1	x	x	x
CC(OC(=O)CC1Sc2ccccc2NC1=O)C(=O)NC1CCCC1 (configuration not stated)	23.9	x	-10.0	0.0	-4.8	1.2	x	x	x
CCCOc1ccc(Cl)cc1/C=C1/C(=O)ON=C1C	20.2	x	-4.7	0.0	32.6	0.8	x	x	x
CCS(=O)(=O)N1CCN(c2ccc([N+](=O)[O-])c(NCc3cccnc3)c2)CC1	10.5	6.1	59.4*	0.0	0.1	1.0	-18.4	0.181	x
Cc1cccc(NC(=O)[C@H](C)NC(=O)[C@@H]2Cc3ccccc3CN2C(=O)OC(C)(C)C)c1	-8.2	x	61.9*	0.0	-6.4	2.5	99.9*	0.467	11.7
COc1ccc(NC(=O)CSc2nc3ccccc3nc2N2CCCCC2)cc1	-1.6	7.1	73.2*	0.0	-0.9	1.8	108.4*	-0.721	1.2
O=C(CCn1nc(-c2ccc(Cl)cc2)ccc1=O)N1CCN(c2ccc(F)cc2)CC1	28.5	x	-23.0	0.0	3.9	2.8	x	x	x
O=C(COC(=O)Cn1cnc2ccccc21)Nc1ccc(Br)cc1	x	-6.0	x	x	x	x	x	x	x
COc1cccc(NC(=O)CSc2nc3ccccc3nc2N2CCCC2)c1	38.3	29.8	58.3*	13.0	-16.1	-0.3	99.2*	-0.715	8.0
